Laboratory results from ChEMBL document CHEMBL4819106, “Aminopyrazole based CDK9 PROTAC sensitizes pancreatic cancer cells to venetoclax” (Bioorg Med Chem Lett, 2021).
pIC50, pKd: −log10 of the molar value. Activity calls are given as the source filed them. No cut-off for these calls is given here.

Experiments:
[1] = test system: MIA PaCa-2; assay: Antiproliferative activity against human MIA PaCa-2 cells assessed as sensitizing activity by measuring combination index at ED50 measured after 3 days in presence of ABT- 263 by Prestoblue assay; format: functional; conditions: time 3 day
Summary of the method: (§1)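 MiaPaCa2 cells were treated for 3 days with the CDK9 degrader and a Bcl2-family inhibitor (ABT-263, ABT-199 or WEHI-539), singly and combined. Viability was read by PrestoBlue. Combination index values were calculated with CalcuSyn at effective doses ED50, ED75 and ED90.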

[2] = target: T1, Protein cereblon/Cyclin-dependent kinase 12 (Homo sapiens) (UniProt Q9NYV4+Q96SW2); assay: Protac activity at CDK12/CRBN in human HEK293 cells assessed as degradation of CDK12 at 0.01 to 10 uM incubated for 24 hrs by Western blot analysis; format: cell-based; conditions: dose 0.01-10 µM
[3] = target: T2, Protein cereblon/Cyclin-dependent kinase 7 (Homo sapiens) (UniProt P50613+Q96SW2); assay: Protac activity at CDK7/CRBN in human HEK293 cells assessed as degradation of CDK7 at 0.01 to 10 uM incubated for 24 hrs by Western blot analysis; format: cell-based; conditions: dose 0.01-10 µM
[4] = target: T3, Protein cereblon/Cyclin-dependent kinase 6 (Homo sapiens) (UniProt Q00534+Q96SW2); assay: Protac activity at CDK6/CRBN in human HEK293 cells assessed as degradation of CDK6 at 0.01 to 10 uM incubated for 24 hrs by Western blot analysis; format: cell-based; conditions: dose 0.01-10 µM
[5] = target: T4, Protein cereblon/Cyclin-dependent kinase 5 (Homo sapiens) (UniProt Q00535+Q96SW2); assay: Protac activity at CDK5/CRBN in human HEK293 cells assessed as degradation of CDK5 at 0.01 to 10 uM incubated for 24 hrs by Western blot analysis; format: cell-based; conditions: dose 0.01-10 µM
[6] = target: T5, Protein cereblon/Cyclin-dependent kinase 4 (Homo sapiens) (UniProt P11802+Q96SW2); assay: Protac activity at CDK4/CRBN in human HEK293 cells assessed as degradation of CDK4 at 0.01 to 10 uM incubated for 24 hrs by Western blot analysis; format: cell-based; conditions: dose 0.01-10 µM
[7] = target: T6, Protein cereblon/Cyclin-dependent kinase 2 (Homo sapiens) (UniProt P24941+Q96SW2); assay: Protac activity at CDK2/CRBN in human HEK293 cells assessed as degradation of CDK2 at 0.01 to 10 uM incubated for 24 hrs by Western blot analysis; format: cell-based; conditions: dose 0.01-10 µM
[8] = target: T1, Protein cereblon/Cyclin-dependent kinase 12 (Homo sapiens); assay: Protac activity at CDK12/CRBN in human HEK293 cells assessed as degradation of CDK12 at 1 uM measured upto 24 hrs by Western blot analysis; format: cell-based; conditions: time hrs <=24
Summary of the method: (§2)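 Time course in HEK293 cells at 1 μM degrader; lysates collected at indicated time points up to 24 h and probed by western blot for the various CDKs.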

[9] = target: Protein cereblon/Cyclin-dependent kinase 8 (Homo sapiens) (UniProt P49336+Q96SW2); assay: Protac activity at CDK8/CRBN in human HEK293 cells assessed as degradation of CDK8 at 1 uM measured upto 24 hrs by Western blot analysis; format: cell-based; conditions: time hrs <=24; summary of the method: as §2
[10] = target: T3, Protein cereblon/Cyclin-dependent kinase 6 (Homo sapiens); assay: Protac activity at CDK6/CRBN in human HEK293 cells assessed as degradation of CDK6 at 1 uM measured upto 24 hrs by Western blot analysis; format: cell-based; conditions: time hrs <=24; summary of the method: as §2
[11] = target: T4, Protein cereblon/Cyclin-dependent kinase 5 (Homo sapiens); assay: Protac activity at CDK5/CRBN in human HEK293 cells assessed as degradation of CDK5 at 1 uM measured upto 24 hrs by Western blot analysis; format: cell-based; conditions: time hrs <=24; summary of the method: as §2
[12] = target: T5, Protein cereblon/Cyclin-dependent kinase 4 (Homo sapiens); assay: Protac activity at CDK4/CRBN in human HEK293 cells assessed as degradation of CDK4 at 1 uM measured upto 24 hrs by Western blot analysis; format: cell-based; conditions: time hrs <=24; summary of the method: as §2
[13] = target: T6, Protein cereblon/Cyclin-dependent kinase 2 (Homo sapiens); assay: Protac activity at CDK2/CRBN in human HEK293 cells assessed as degradation of CDK2 at 1 uM measured upto 24 hrs by Western blot analysis; format: cell-based; conditions: time hrs <=24; summary of the method: as §2
[14] = target: T7, Protein cereblon/Cyclin-dependent kinase 1 (Homo sapiens) (UniProt P06493+Q96SW2); assay: Protac activity at CDK1/CRBN in human HEK293 cells assessed as degradation of CDK1 at 1 uM measured upto 24 hrs by Western blot analysis; format: cell-based; conditions: time hrs <=24; summary of the method: as §2
[15] = target: T8, Cyclin-dependent kinase 5 (Homo sapiens, UniProt Q00535); assay: Inhibition of CDK5 (unknown origin)
[16] = target: T9, Protein cereblon/Cyclin-dependent kinase 9 (Homo sapiens, UniProt P50750+Q96SW2); assay: Protac activity at CDK9/CRBN in human HEK293 cells assessed as degradation of CDK9 at 1 uM incubated for 24 hrs in presence of pomalidomide by Western blot analysis; format: cell-based
Summary of the method: (§3)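 Competition in HEK293 cells: 10 μM pomalidomide (CRBN ligand) alone or combined with 1 μM degrader for 24 h; lysates analysed by western blot.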

[17] = target: T2, Protein cereblon/Cyclin-dependent kinase 7 (Homo sapiens); assay: Protac activity at CDK7/CRBN in human HEK293 cells assessed as degradation of CDK7 at 10 uM incubated for 24 hrs in presence of pomalidomide by Western blot analysis; format: cell-based; summary of the method: as §3
[18] = target: Cyclin-dependent kinase 7 (Homo sapiens) (UniProt P50613); assay: Inhibition of CDK7 in human HEK293 cells assessed as reduction in CDK7 level at 10 uM incubated for 24 hrs in presence of flavopiridol by Western blot analysis; format: cell-based
[19] = target: T7, Protein cereblon/Cyclin-dependent kinase 1 (Homo sapiens); assay: Protac activity at CDK1/CRBN in human HEK293 cells assessed as degradation of CDK1 at 1 uM incubated for 24 hrs in presence of MG132 by Western blot analysis; format: cell-based
Summary of the method: (§4)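 HEK293 cells co-treated for 24 h with degrader and increasing concentrations of proteasome inhibitor MG132; lysates examined by western blot.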

[20] = target: T1, Protein cereblon/Cyclin-dependent kinase 12 (Homo sapiens); assay: Protac activity at CDK12/CRBN in human HEK293 cells assessed as degradation of CDK12 at 1 uM incubated for 24 hrs in presence of MG132 by Western blot analysis; format: cell-based; summary of the method: as §4
[21] = test system: MIA PaCa-2; assay: Antiproliferative activity against human MIA PaCa-2 cells assessed as sensitizing activity by measuring combination index at ED75 measured after 3 days in presence of ABT- 199 by Prestoblue assay; format: functional; conditions: time 3 day; summary of the method: as §1
[22] = test system: MIA PaCa-2; assay: Antiproliferative activity against human MIA PaCa-2 cells assessed as sensitizing activity by measuring combination index at ED50 measured after 3 days in presence of WEHI-539 by Prestoblue assay; format: functional; conditions: time 3 day; summary of the method: as §1
[23] = test system: MIA PaCa-2; assay: Antiproliferative activity against human MIA PaCa-2 cells assessed as sensitizing activity by measuring combination index at ED75 measured after 3 days in presence of WEHI-539 by Prestoblue assay; format: functional; conditions: time 3 day; summary of the method: as §1
[24] = target: T9, Protein cereblon/Cyclin-dependent kinase 9; assay: Protac activity at CDK9/CRBN in human MIA PaCa-2 cells assessed as degradation of CDK9; format: cell-based
[25] = target: T8, Cyclin-dependent kinase 5; assay: Binding affinity to CDK5 (unknown origin)
[26] = target: T10, Cyclin-dependent kinase 9 (Homo sapiens, UniProt P50750); assay: Binding affinity to CDK9 (unknown origin)
[27] = target: T11, Cyclin-dependent kinase 2 (Homo sapiens, UniProt P24941)
[28] = target: T11, Cyclin-dependent kinase 2; remark: listed apart in the source
[29] = target: T10, Cyclin-dependent kinase 9; assay: Inhibition of CDK9 in human HEK293 cells assessed as reduction in CDK9 level at 1 uM incubated for 8 hrs in presence of flavopiridol by Western blot analysis

T1 sequence (Q96SW2 whole entry, looked up): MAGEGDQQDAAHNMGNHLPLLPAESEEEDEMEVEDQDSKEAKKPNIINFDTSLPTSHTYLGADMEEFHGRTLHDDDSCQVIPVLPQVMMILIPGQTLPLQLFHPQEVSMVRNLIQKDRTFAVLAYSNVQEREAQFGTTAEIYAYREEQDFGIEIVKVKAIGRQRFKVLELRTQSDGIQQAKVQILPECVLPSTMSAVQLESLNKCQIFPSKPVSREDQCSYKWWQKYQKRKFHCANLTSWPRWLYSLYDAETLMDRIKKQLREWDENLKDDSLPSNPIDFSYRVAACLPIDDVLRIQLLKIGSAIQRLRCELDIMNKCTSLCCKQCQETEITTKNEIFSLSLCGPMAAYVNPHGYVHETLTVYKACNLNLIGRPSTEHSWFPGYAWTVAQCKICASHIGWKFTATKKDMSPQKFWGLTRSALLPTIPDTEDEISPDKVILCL
T1 sequence (Q9NYV4 whole entry, looked up): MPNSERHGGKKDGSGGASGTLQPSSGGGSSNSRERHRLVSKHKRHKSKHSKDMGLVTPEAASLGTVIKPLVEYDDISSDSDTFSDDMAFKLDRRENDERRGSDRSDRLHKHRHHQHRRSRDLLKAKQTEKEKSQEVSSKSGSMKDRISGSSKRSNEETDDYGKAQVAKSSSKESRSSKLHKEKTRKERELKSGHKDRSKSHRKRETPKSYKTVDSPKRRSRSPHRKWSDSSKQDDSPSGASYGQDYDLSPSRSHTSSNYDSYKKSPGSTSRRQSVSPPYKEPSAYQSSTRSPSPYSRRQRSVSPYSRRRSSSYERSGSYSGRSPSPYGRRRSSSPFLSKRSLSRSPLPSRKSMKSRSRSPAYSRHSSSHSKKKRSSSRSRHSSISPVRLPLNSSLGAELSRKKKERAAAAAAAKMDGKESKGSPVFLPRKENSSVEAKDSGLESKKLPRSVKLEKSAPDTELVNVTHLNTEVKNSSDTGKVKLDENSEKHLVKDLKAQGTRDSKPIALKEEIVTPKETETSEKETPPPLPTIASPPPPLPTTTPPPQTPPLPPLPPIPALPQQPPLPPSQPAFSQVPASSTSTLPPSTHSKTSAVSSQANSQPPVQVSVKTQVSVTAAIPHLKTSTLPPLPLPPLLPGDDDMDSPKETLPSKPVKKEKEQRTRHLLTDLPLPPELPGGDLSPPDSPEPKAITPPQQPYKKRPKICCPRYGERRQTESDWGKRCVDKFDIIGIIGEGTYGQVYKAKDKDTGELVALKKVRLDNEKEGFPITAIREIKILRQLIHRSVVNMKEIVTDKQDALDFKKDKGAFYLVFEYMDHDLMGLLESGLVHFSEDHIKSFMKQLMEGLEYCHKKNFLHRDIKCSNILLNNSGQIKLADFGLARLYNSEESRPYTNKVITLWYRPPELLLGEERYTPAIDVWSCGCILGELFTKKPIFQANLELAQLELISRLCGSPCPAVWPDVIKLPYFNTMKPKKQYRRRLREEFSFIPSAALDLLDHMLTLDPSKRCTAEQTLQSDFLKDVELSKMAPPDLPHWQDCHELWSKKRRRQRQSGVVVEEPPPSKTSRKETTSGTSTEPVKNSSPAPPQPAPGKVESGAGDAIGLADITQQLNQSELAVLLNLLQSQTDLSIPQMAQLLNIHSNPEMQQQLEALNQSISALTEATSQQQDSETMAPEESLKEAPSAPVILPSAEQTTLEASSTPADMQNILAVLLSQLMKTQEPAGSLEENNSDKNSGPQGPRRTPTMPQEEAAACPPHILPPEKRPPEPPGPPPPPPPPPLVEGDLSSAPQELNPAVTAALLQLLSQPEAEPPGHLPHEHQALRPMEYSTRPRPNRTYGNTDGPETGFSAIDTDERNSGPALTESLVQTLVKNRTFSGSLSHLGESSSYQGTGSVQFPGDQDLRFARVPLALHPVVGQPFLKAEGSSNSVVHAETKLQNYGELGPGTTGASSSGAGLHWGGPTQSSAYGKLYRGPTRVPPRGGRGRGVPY
T3 sequence (Q00534 whole entry, looked up): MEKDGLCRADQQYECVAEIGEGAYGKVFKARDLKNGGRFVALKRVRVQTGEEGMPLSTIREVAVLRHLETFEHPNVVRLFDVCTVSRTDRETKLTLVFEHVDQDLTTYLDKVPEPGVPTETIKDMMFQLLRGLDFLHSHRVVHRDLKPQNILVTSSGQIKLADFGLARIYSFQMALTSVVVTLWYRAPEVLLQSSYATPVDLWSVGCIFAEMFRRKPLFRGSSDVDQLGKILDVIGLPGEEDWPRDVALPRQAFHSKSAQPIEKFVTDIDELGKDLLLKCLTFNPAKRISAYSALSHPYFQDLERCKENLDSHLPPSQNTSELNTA
T3 sequence (Q96SW2 whole entry, looked up): as the sequence (Q96SW2 whole entry, looked up) above
T10 sequence (P50750 whole entry): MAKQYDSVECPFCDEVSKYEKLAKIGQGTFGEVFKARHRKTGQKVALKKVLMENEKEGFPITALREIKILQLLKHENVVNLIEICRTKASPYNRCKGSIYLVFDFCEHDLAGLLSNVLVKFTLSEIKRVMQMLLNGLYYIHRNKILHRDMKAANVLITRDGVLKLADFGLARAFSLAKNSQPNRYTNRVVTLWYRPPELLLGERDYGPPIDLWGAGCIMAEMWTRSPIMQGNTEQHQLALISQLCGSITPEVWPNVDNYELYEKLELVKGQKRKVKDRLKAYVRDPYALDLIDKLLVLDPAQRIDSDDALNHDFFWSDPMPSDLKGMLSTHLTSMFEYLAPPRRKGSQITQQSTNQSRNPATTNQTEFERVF
T9 sequence (P50750 whole entry, looked up): as the sequence (P50750 whole entry) above
T9 sequence (Q96SW2 whole entry, looked up): as the sequence (Q96SW2 whole entry, looked up) above
T8 sequence (Q00535 whole entry): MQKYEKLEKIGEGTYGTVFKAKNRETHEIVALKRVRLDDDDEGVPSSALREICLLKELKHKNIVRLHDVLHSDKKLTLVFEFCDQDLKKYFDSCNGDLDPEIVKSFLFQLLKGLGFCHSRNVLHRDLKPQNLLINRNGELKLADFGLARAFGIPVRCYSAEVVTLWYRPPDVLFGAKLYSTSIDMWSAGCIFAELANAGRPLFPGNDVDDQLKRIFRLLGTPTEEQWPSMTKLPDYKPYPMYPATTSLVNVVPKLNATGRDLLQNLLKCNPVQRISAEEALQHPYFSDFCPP
T4 sequence (Q00535 whole entry, looked up): as the sequence (Q00535 whole entry) above
T4 sequence (Q96SW2 whole entry, looked up): as the sequence (Q96SW2 whole entry, looked up) above
T5 sequence (P11802 2-303 limits assumed): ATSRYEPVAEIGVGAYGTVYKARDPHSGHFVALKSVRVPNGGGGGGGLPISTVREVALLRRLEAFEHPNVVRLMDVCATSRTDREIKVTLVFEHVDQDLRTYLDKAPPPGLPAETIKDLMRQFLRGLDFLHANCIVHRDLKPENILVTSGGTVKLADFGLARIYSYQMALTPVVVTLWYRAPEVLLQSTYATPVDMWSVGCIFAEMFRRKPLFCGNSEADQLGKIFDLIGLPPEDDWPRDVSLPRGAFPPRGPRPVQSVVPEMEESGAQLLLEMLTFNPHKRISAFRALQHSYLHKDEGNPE
T5 sequence (Q96SW2 whole entry partner): as the sequence (Q96SW2 whole entry, looked up) above
T2 sequence (P50613 whole entry, looked up): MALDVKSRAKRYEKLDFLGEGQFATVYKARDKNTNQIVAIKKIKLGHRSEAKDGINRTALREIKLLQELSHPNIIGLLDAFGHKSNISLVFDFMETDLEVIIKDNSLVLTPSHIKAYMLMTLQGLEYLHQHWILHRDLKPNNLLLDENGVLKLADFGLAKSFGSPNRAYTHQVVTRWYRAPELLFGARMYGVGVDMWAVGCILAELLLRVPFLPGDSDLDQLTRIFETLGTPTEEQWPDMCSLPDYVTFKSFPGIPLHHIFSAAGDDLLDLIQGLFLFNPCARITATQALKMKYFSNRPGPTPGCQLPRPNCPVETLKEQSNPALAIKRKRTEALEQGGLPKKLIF
T2 sequence (Q96SW2 whole entry, looked up): as the sequence (Q96SW2 whole entry, looked up) above
T7 sequence (P06493 whole entry, looked up): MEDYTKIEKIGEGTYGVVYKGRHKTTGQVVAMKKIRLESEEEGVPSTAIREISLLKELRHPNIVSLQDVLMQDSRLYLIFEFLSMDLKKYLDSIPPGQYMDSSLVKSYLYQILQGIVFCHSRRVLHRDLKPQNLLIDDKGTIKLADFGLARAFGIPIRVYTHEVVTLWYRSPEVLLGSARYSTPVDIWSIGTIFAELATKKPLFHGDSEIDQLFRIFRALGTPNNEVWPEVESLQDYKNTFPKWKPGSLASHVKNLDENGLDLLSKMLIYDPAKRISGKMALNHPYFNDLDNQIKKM
T7 sequence (Q96SW2 whole entry, looked up): as the sequence (Q96SW2 whole entry, looked up) above
Sequence of Cyclin-dependent kinase 7 (Homo sapiens) (P50613 whole entry): as the sequence (P50613 whole entry, looked up) above

`O=C(CCCOc1ccc(CC(=O)Nc2cc(C3CCC3)[nH]n2)cc1)NCCCCNc1cccc2c1C(=O)N(C1CCC(=O)NC1=O)C2=O` (centres undefined) was tested, and the CI [1] was 0.16, the Activity [2] was “inactive” and the Activity [3] was “inactive”. The Activity [4] was “inactive”, the Activity [5] was “inactive” and the Activity [6] was “inactive”. The Activity [7] was “inactive”, the Activity [8] was “inactive” and the Activity [9] was “inactive”. For the same compound, the Activity [10] was “inactive”, the Activity [11] was “inactive” and the Activity [12] was “inactive”. The Activity [13] was “inactive”, the Activity [14] was “inactive” and the pIC50 [15] was 8.15. The Activity [16] was “inactive”, the Activity [17] was “inactive” and the Activity [18] was “inactive”. For the same compound, the Activity [19] was “inactive”, the Activity [20] was “inactive” and the CI [21] was 0.001. The CI [22] was 1, the CI [23] was 0.6 and the Activity [24] was “Active”. For the same compound, the pKd [25] was 6.09, the pKd [26] was 5.98 and the pIC50 [27] was 6.81. The pKd [28] was 6.41 and the Activity [29] was “inactive”.
